The values below come from ChEMBL document CHEMBL1141508, “Lysinyl macrocyclic hexaoxazoles: synthesis and selective G-quadruplex stabilizing properties” (Bioorg Med Chem Lett, 2008).

In one experiment the test system is Salmonidae. Briefly: Binding affinity to salmon testes DNA assessed as transition temperature. Summed up: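 Salmon testes DNA (15 μM base pair) melted with ligand at 15 μM in 10 mM EPPS pH 7.5, KCl added to 50 mM total K+. Absorbance followed at 260 nm in a 1 cm quartz cuvette; heating in 0.5 °C increments, 1.5 min equilibration per setting, readings averaged over 5 s.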

For the next experiment, the species on record is Homo sapiens. Briefly: Binding affinity to human d(T2AG3)4 DNA assessed as transition temperature. Summed up: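 UV melting of d[T2G3(T2AG3)3A] (5 μM strand) with macrocycle at 20 μM in 10 mM potassium phosphate pH 7.5, KCl added to 150 mM total K+. Absorbance read at 295 nm, 1 cm quartz cuvette; temperature raised in 0.5 °C steps with 1.5 min equilibration, absorbance averaged over 5 s at each step.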

Experiment [1] in a line: Cytotoxicity against human RPMI8402 cells. The class given is functional, cell-based. Conditions: RPMI 8402.

`NCCCC[C@@H]1NC(=O)c2coc(n2)-c2coc(n2)-c2coc(n2)[C@H](CCCCN)NC(=O)c2coc(n2)-c2coc(n2)-c2coc1n2`: the T was determined as 79 °C in the experiment with Salmonidae and 102 °C in the experiment filed under Homo sapiens.
For `CC(C)[C@@H]1NC(=O)c2coc(n2)-c2coc(n2)-c2coc(n2)[C@H](CCCCN(C)C)NC(=O)c2coc(n2)-c2coc(n2)-c2coc1n2`, in that order: 76 °C and 81 °C.
Usually IC50 stands for the concentration that gives 50% inhibition. Read a low IC50 as greater potency in that assay. For the molecule `CC(C)[C@@H]1NC(=O)c2coc(n2)-c2coc(n2)-c2coc(n2)[C@H](C(C)C)NC(=O)c2coc(n2)-c2coc(n2)-c2coc1n2` [HEXAOXAZOLE DIVALINE], the figures for the T in the experiment with Salmonidae and in the experiment filed under Homo sapiens were 76.5 °C and 77 °C, respectively. Besides, the midpoint of inhibition in experiment [1], the IC50, lay at 400 nM.
Turning to `CC(C)[C@@H]1NC(=O)c2coc(n2)-c2coc(n2)-c2coc(n2)[C@H](CCCCN)NC(=O)c2coc(n2)-c2coc(n2)-c2coc1n2`, the T in the experiment with Salmonidae is 76.5 °C; in the experiment listed under Homo sapiens, 90 °C.
The like results for `CC(=O)NCCCC[C@@H]1NC(=O)c2coc(n2)-c2coc(n2)-c2coc(n2)[C@H](C(C)C)NC(=O)c2coc(n2)-c2coc(n2)-c2coc1n2` were, in that order, 76.5 °C and 79 °C.
